# Data as given in ChEMBL document CHEMBL1143308, “Spiro-piperidine azetidinones as potent TRPV1 antagonists” (Bioorg Med Chem Lett, 2009).
# Calls of active or inactive are those of the source. The rule behind the calls is not given here.
# Target: T1, Transient receptor potential cation channel subfamily V member 1 (Homo sapiens, UniProt Q8NER1)
# Test: Antagonist activity at TRPV1 expressed in HEK293 cells assessed as inhibition of capsaicin-induced activation by FLIPR assay
# Type: functional, cell-based
# Settings: not given
# Outline: (§1)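 FLIPR calcium-flux run at 37 °C in a HEK293 line stably transfected with TRPV1. Channel activated by capsaicin or by PMA, and the IC50 is taken against each agonist. Compounds dissolved in DMSO, with DMSO alone as the vehicle control.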
# T1 sequence (Q8NER1 whole entry): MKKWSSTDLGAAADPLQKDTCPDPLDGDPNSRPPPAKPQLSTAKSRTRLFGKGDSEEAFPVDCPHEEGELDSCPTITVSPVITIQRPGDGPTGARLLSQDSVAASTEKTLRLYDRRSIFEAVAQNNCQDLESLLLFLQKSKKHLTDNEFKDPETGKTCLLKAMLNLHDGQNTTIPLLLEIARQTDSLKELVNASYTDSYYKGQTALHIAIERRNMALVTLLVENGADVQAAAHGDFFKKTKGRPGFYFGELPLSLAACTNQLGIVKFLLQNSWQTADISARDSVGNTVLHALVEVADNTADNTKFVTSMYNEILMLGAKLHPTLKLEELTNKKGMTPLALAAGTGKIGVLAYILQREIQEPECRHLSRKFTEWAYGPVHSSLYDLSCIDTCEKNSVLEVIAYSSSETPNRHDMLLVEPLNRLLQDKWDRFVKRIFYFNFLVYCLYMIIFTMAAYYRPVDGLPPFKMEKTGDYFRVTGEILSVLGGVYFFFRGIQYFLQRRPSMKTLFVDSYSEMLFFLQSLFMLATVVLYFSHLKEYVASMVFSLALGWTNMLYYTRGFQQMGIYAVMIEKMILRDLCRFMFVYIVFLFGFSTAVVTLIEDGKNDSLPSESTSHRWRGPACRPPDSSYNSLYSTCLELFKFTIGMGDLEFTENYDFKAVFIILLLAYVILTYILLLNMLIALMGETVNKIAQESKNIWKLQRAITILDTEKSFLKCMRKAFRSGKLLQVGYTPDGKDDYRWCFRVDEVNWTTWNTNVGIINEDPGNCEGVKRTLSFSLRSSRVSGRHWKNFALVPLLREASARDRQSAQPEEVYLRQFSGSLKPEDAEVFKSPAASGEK
row,SMILES,IC50
1,O=C(Nc1ccc(C(F)(F)F)cc1)N1CCC2(CC1)C(=O)N(c1ccccn1)[C@H]2c1ccccc1,13 nM
2,CC(C)(C)[C@H]1CC[C@@H](NC(=O)N2CCC3(CC2)C(=O)N(c2ccccc2)[C@H]3c2ccccc2)CC1,528 nM
3,CC(C)c1ccc(NC(=O)N2CCC3(CC2)C(=O)N(c2ccccc2)C3c2ccccc2)cc1 (centres undefined),101 nM
4,O=C(Nc1ccc(C(F)(F)F)cc1)N1CCC2(CC1)C(=O)N(c1ccccc1)C2c1ccccc1 (racemic),85 nM
5,O=C(Nc1ccc(C(F)(F)F)cn1)N1CCC2(CC1)C(=O)N(c1ccccc1)C2c1ccccc1 (racemic),205 nM

# The remaining lines, values ahead:
row,IC50,SMILES
1,80 nM,CC(C)(C)c1ccc(NC(=O)N2CCC3(CC2)CN(c2ccccc2)C3=O)cc1
2,81 nM,CC(C)c1ccc(NC(=O)N2CCC3(CC2)C(=O)N(c2ccccc2)[C@H]3c2ccccc2)cc1
3,49 nM,CC(C)(C)[C@H]1CC[C@H](NC(=O)N2CCC3(CC2)C(=O)N(c2ccccc2)[C@H]3c2ccccc2)CC1
4,9.4 nM,CC(C)(C)c1ccc(NC(=O)N2CCC3(CC2)C(=O)N(c2ccccc2)[C@H]3c2ccccc2)cc1
5,226 nM,CC(C)(c1ccccc1)c1ccc(NC(=O)N2CCC3(CC2)C(=O)N(c2ccccc2)[C@H]3c2ccccc2)cc1

# Target: T1, Transient receptor potential cation channel subfamily V member 1
# Test: Antagonist activity at TRPV1 expressed in HEK293 cells assessed as inhibition of capsaicin-induced activation at 10 uM by FLIPR assay
# Type: functional, cell-based
# Parameters: scale not given: the % may be the effect or the level left
# Settings: not given
# Outline: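 TRPV1 FLIPR run at 37 °C in stably transfected HEK293 cells, capsaicin-activated. Percent inhibition measured with test compound at a single concentration of 10 µM, from DMSO solution, with a DMSO vehicle control.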
row,Activity,SMILES
1,73%,CC(C)(C)c1ccc(NC(=O)N2CCC3(CC2)CN(c2ccccc2-c2ccccc2)C3=O)cc1
2,8.5%,CC(C)(C)c1ccc(NC(=O)N2CCC3(CC2)C(=O)N(c2ccccc2)[C@@H]3c2ccccc2)cc1
3,83%,O=C(Nc1ccc(C(F)(F)F)cc1)N1CCC2(CC1)C(=O)N(c1ccccn1)[C@@H]2c1ccccc1
4,inactive,CC(C)c1ccc(NC(=O)N2CCC3(CC2)C(=O)N(c2ccccc2)[C@@H]3c2ccccc2)cc1

# Target: T1, Transient receptor potential cation channel subfamily V member 1
# Test: Antagonist activity at TRPV1 expressed in HEK293 cells assessed as inhibition of PMA-induced activation by FLIPR assay
# Type: functional, cell-based
# Settings: not given
# Outline: as §1
row,SMILES,IC50
1,O=C(Nc1ccc(C(F)(F)F)cc1)N1CCC2(CC1)C(=O)N(c1ccccn1)[C@H]2c1ccccc1,8.5 nM
2,CC(C)(C)[C@H]1CC[C@@H](NC(=O)N2CCC3(CC2)C(=O)N(c2ccccc2)[C@H]3c2ccccc2)CC1,232 nM
3,CC(C)c1ccc(NC(=O)N2CCC3(CC2)C(=O)N(c2ccccc2)C3c2ccccc2)cc1 (centres undefined),113 nM
4,O=C(Nc1ccc(C(F)(F)F)cc1)N1CCC2(CC1)C(=O)N(c1ccccc1)C2c1ccccc1 (racemic),103 nM
5,O=C(Nc1ccc(C(F)(F)F)cn1)N1CCC2(CC1)C(=O)N(c1ccccc1)C2c1ccccc1 (racemic),318 nM

# The remaining lines, values ahead:
row,IC50,SMILES
1,59 nM,CC(C)(C)c1ccc(NC(=O)N2CCC3(CC2)CN(c2ccccc2)C3=O)cc1
2,43 nM,CC(C)c1ccc(NC(=O)N2CCC3(CC2)C(=O)N(c2ccccc2)[C@H]3c2ccccc2)cc1
3,32 nM,CC(C)(C)[C@H]1CC[C@H](NC(=O)N2CCC3(CC2)C(=O)N(c2ccccc2)[C@H]3c2ccccc2)CC1
4,12 nM,CC(C)(C)c1ccc(NC(=O)N2CCC3(CC2)C(=O)N(c2ccccc2)[C@H]3c2ccccc2)cc1

# System: not listed separately
# Test: AUC (0 to 6 hrs) in rat at 10 mg/kg, po
# Type: ADME, organism-based
# Parameters: time < 6 hr, dose 10 mg/kg, route oral
# Settings: plasma
# Outline: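 Rat pharmacokinetics: oral dosing at 10 mpk in 20% HPBCD vehicle; AUC taken over 0–6 h.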
row,SMILES,AUC(0-t) at 6 h
1,O=C(Nc1ccc(C(F)(F)F)cc1)N1CCC2(CC1)C(=O)N(c1ccccn1)[C@H]2c1ccccc1,2500 ng·h/mL
2,CC(C)c1ccc(NC(=O)N2CCC3(CC2)C(=O)N(c2ccccc2)C3c2ccccc2)cc1 (centres undefined),44 ng·h/mL
3,O=C(Nc1ccc(C(F)(F)F)cc1)N1CCC2(CC1)C(=O)N(c1ccccc1)C2c1ccccc1 (racemic),1660 ng·h/mL

# Next, values leading:
row,AUC(0-t) at 6 h,SMILES
1,19 ng·h/mL,CC(C)c1ccc(NC(=O)N2CCC3(CC2)C(=O)N(c2ccccc2)[C@H]3c2ccccc2)cc1
2,49 ng·h/mL,CC(C)(C)c1ccc(NC(=O)N2CCC3(CC2)C(=O)N(c2ccccc2)[C@H]3c2ccccc2)cc1

# System: not listed separately
# Test: Stability in pH 7.4 buffer assessed as formation of 1-(tert-butoxycarbonyl)-3-(phenyl(phenylamino)methyl)azetidine-3-carboxylic acid after 2 hrs
# Type: physicochemical
# Settings: pH 7.4, 2 h
# Outline: (§2)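 Compound held in pH 7.4 buffer spiked with 0.1 M NaSMe and methylamine to mimic plasma nucleophiles. Followed by LC–MS for up to 24 h, tracking loss of parent and appearance of the ring-opened amino acid.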
row,SMILES,Stability
1,CC(C)(C)OC(=O)N1CC2(C1)C(=O)N(c1ccccc1)C2c1ccccc1 (centres undefined),Unstable

# System: not listed separately
# Test: Stability in pH 7.4 buffer after 24 hrs
# Type: physicochemical
# Settings: pH 7.4, 24 h
# Outline: as §2
row,Stability,SMILES
1,Stable,CC(C)(C)OC(=O)N1CCC2(CC1)C(=O)N(c1ccccc1)C2c1ccccc1 (centres undefined)

# System: not listed separately
# Test: Half life in iv dosed rat
# Type: ADME, organism-based
# Settings: in vivo
# Outline: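 Rat dosed intravenously as an add-on to the oral PK study (10 mpk oral in 20% HPBCD); terminal half-life from the iv arm.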
row,half-life,SMILES
1,2.5 h,O=C(Nc1ccc(C(F)(F)F)cc1)N1CCC2(CC1)C(=O)N(c1ccccn1)[C@H]2c1ccccc1

# System: not listed separately
# Test: Oral bioavailability in rat at 10 mg/kg
# Type: ADME, organism-based
# Settings: in vivo
row,bioavailability,SMILES
1,45%,O=C(Nc1ccc(C(F)(F)F)cc1)N1CCC2(CC1)C(=O)N(c1ccccn1)[C@H]2c1ccccc1

# System: not listed separately
# Test: Aqueous solubility of the compound
# Type: physicochemical
# Settings: buffer
row,solubility,SMILES
1,0.3 µM,O=C(Nc1ccc(C(F)(F)F)cc1)N1CCC2(CC1)C(=O)N(c1ccccn1)[C@H]2c1ccccc1
2,0.094 µM,CC(C)(C)c1ccc(NC(=O)N2CCC3(CC2)C(=O)N(c2ccccc2)[C@H]3c2ccccc2)cc1
